From ChEMBL document CHEMBL1909591, “Design, synthesis, and SAR studies of novel polycyclic acids as potent and selective inhibitors of human 11β-hydroxysteroid dehydrogenase type 1 (11β-HSD-1)” (Bioorg Med Chem Lett, 2011)
Active and inactive are the calls of the source. The calls are words filed in the database; no cut-off is given here.

Key:
[1] = biological target: T1, Cytochrome P450 1A2 (Homo sapiens, UniProt P05177); assay: Inhibition of CYP1A2; assay type: ADME
T1 sequence (P05177 whole entry): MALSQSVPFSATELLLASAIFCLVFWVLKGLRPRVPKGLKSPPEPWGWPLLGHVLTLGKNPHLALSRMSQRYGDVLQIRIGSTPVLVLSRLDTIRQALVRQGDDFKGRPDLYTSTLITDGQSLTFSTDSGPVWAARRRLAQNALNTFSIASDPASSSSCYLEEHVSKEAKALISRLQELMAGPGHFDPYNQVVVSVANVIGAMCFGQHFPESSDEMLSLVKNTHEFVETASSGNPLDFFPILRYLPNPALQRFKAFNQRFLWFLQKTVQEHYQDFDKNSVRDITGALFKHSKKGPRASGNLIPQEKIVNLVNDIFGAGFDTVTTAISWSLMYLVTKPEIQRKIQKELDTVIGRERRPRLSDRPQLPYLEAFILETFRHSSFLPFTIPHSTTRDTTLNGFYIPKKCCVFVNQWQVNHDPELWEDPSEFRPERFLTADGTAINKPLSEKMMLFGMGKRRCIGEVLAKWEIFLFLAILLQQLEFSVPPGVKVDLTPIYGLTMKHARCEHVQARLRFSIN

[2] = Metabolic stability in mouse liver microsomes assessed as compound remaining after 10 mins; assay type: ADME, Microsome; conditions: liver microsomes, read-out: Stability
[3] = Metabolic stability in human liver microsomes assessed as compound remaining after 10 mins; assay type: ADME, Microsome; conditions: liver microsomes, read-out: Stability
[4] = biological target: Cytochrome P450 2C9 (Homo sapiens, UniProt P11712); assay: Inhibition of CYP2C9; assay type: ADME
[5] = biological target: Cytochrome P450 2C19 (Homo sapiens, UniProt P33261); assay: Inhibition of CYP2C19; assay type: ADME
[6] = biological target: 11-beta-hydroxysteroid dehydrogenase type 2 (Homo sapiens) (UniProt P80365); assay: Inhibition of human 11beta-HSD-2
[7] = biological target: 11-beta-hydroxysteroid dehydrogenase 1 (Mus musculus, UniProt P50172); assay: Inhibition of mouse 11beta-HSD-1
[8] = AUC (0 to 8 hrs) in mouse at 30 umol/kg; assay type: ADME, organism-based; parameters: time < 8 hr, dose 30 umol/kg; conditions: plasma
Summary of the method: (§1)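 Oral dosing in mice, with the compound in water containing 0.5% methocel and 0.1% Tween 80. Plasma concentrations were measured at 1, 4 and 8 h after dosing.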

[9] = biological target: T2, Peroxisome proliferator-activated receptor gamma (Homo sapiens) (UniProt P37231); assay: Activation of PPARgamma up to 30 uM
T2 sequence (whole entry): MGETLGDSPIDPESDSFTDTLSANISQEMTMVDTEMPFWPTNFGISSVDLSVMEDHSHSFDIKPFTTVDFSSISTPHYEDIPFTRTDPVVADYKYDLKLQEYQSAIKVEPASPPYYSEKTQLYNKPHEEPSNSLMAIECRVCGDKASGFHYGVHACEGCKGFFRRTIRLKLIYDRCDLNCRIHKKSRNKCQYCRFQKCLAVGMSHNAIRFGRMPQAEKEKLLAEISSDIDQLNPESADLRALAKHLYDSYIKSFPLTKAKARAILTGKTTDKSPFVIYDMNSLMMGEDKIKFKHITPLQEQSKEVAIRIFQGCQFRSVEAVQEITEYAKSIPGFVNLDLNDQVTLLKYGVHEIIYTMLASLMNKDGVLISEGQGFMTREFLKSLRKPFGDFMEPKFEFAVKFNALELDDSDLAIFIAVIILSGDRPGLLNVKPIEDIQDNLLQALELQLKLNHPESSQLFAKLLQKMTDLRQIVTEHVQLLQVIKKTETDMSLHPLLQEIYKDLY

[10] = Cmax in mouse at 30 umol/kg; assay type: ADME, organism-based; parameters: dose 30 umol/kg; conditions: in vivo; summary of the method: as §1
[11] = biological target: T3, Nuclear receptor subfamily 1 group I member 2 (Homo sapiens, UniProt O75469); assay: Transactivation of PXR
T3 sequence (O75469 whole entry): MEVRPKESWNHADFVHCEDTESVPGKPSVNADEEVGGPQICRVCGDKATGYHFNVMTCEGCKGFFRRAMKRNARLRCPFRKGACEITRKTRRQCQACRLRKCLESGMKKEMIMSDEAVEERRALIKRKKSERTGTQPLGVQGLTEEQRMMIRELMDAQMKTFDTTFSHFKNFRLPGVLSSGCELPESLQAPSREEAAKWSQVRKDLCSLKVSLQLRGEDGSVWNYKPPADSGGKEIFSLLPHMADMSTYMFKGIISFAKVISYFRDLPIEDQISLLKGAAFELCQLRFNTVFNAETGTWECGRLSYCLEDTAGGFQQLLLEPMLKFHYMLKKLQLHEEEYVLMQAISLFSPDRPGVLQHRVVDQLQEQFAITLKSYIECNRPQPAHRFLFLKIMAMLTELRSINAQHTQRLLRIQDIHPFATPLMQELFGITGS

[12] = biological target: T4, Peroxisome proliferator-activated receptor delta (Homo sapiens) (UniProt Q03181); assay: Activation of PPARdelta up to 30 uM
T4 sequence (whole entry): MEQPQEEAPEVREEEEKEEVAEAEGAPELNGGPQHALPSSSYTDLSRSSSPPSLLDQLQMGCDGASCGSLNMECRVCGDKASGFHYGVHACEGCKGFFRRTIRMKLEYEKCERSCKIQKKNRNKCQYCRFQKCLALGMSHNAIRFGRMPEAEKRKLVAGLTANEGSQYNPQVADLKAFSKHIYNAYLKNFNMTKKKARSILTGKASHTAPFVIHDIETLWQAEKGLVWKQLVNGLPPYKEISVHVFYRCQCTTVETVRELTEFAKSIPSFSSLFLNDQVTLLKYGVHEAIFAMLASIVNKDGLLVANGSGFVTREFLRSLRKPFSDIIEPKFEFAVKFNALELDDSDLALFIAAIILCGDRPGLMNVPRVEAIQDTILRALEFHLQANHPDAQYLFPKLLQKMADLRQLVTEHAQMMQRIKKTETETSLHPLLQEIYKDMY

[13] = biological target: T5, 11-beta-hydroxysteroid dehydrogenase type 2 (Homo sapiens) (UniProt P80365); assay: Inhibition of human 11beta-HSD-2 at 10 uM
T5 sequence (whole entry): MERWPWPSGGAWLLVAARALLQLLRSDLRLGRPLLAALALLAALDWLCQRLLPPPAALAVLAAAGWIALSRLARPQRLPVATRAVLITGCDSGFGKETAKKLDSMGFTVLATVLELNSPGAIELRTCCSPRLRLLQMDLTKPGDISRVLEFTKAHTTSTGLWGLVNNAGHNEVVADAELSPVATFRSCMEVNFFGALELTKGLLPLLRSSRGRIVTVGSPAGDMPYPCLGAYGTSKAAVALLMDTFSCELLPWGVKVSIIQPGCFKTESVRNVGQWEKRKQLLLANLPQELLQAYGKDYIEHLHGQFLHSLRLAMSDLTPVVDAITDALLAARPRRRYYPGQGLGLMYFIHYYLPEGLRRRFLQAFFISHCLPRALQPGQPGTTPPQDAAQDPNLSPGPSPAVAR

[14] = biological target: Cytochrome P450 2D6 (Homo sapiens, UniProt P10635); assay: Inhibition of CYP2D6; assay type: ADME
[15] = biological target: Voltage-gated inwardly rectifying potassium channel KCNH2 (Homo sapiens, UniProt Q12809); assay: Inhibition of human ERG
[16] = biological target: Cytochrome P450 3A4 (Homo sapiens, UniProt P08684); assay: Inhibition of CYP3A4; assay type: ADME
[17] = biological target: T6, Peroxisome proliferator-activated receptor alpha (Homo sapiens) (UniProt Q07869); assay: Activation of PPARalpha up to 30 uM
T6 sequence (whole entry): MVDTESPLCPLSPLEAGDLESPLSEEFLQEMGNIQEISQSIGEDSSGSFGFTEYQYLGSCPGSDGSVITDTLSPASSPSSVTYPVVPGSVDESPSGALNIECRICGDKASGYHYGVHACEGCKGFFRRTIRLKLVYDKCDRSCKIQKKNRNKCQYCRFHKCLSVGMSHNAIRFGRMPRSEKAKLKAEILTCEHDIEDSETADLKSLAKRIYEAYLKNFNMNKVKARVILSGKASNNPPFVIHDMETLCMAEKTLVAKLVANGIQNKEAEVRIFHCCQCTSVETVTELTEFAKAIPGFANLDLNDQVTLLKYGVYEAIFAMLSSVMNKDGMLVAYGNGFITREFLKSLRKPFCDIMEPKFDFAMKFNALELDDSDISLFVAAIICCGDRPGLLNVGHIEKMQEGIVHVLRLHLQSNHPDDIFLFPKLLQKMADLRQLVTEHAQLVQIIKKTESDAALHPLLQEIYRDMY

Sequence of Cytochrome P450 2C19 (P33261 whole entry): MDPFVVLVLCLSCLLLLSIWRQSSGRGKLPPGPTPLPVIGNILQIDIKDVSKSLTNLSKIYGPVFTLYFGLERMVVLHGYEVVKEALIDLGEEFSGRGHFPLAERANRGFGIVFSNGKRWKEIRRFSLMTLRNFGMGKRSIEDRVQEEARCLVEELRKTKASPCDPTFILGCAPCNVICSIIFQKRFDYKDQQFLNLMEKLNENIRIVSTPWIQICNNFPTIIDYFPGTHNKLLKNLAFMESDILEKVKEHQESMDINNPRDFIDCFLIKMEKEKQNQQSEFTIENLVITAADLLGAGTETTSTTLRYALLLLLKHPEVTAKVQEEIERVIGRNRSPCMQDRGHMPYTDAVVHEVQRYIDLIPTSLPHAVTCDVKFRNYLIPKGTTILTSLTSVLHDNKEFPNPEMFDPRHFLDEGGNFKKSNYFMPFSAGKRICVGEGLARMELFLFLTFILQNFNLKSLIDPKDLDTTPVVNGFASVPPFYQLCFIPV
Sequence of Cytochrome P450 2C9 (P11712 whole entry): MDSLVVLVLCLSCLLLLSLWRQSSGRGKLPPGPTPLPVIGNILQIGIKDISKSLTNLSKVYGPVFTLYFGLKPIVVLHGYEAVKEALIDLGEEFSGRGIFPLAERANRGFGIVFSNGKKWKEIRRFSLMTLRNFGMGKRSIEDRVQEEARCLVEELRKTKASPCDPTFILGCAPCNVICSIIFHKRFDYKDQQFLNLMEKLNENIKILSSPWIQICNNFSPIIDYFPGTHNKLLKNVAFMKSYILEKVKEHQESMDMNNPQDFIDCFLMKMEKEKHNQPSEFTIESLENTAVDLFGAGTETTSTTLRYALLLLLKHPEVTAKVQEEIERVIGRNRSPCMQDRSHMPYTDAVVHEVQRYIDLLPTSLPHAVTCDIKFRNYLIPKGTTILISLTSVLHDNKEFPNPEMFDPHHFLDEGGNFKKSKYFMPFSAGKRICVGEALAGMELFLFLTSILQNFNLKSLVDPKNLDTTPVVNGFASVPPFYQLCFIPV
Sequence of Cytochrome P450 3A4 (P08684 whole entry): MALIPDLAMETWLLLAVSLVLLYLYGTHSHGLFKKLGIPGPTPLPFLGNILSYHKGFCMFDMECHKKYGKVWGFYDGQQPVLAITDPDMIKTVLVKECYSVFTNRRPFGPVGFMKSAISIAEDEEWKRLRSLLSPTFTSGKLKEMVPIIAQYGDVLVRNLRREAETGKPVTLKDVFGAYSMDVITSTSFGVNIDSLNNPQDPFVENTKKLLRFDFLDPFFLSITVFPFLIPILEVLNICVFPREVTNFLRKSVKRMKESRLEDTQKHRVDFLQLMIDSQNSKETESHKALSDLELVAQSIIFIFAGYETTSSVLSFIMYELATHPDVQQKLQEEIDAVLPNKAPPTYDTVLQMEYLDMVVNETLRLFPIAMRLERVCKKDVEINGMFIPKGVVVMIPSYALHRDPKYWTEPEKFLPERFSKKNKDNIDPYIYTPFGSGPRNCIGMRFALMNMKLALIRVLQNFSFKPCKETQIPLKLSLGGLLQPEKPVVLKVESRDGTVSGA
Sequence of 11-beta-hydroxysteroid dehydrogenase 1 (P50172 whole entry): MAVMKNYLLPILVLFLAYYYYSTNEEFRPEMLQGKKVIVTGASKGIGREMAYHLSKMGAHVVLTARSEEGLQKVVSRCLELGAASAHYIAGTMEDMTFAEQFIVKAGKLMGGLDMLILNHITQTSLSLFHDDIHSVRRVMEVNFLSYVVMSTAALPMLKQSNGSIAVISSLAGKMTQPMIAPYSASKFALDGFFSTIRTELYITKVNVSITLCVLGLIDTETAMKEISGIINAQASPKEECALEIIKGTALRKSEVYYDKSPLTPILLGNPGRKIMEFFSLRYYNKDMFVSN
Sequence of Cytochrome P450 2D6 (P10635 whole entry): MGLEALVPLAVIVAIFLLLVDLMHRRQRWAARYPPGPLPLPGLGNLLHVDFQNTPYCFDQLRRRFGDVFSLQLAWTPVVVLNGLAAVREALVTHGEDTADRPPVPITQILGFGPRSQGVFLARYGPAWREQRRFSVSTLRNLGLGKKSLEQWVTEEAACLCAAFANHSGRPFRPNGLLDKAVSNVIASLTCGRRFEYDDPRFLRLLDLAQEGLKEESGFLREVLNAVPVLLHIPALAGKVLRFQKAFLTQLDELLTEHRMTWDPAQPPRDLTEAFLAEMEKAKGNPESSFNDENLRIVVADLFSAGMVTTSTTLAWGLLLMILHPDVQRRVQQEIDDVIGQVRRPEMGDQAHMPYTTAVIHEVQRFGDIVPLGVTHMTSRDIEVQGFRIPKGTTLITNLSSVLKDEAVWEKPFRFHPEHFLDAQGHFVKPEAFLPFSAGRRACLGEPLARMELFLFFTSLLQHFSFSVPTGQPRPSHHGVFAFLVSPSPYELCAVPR
Sequence of Voltage-gated inwardly rectifying potassium channel KCNH2 (Q12809 whole entry): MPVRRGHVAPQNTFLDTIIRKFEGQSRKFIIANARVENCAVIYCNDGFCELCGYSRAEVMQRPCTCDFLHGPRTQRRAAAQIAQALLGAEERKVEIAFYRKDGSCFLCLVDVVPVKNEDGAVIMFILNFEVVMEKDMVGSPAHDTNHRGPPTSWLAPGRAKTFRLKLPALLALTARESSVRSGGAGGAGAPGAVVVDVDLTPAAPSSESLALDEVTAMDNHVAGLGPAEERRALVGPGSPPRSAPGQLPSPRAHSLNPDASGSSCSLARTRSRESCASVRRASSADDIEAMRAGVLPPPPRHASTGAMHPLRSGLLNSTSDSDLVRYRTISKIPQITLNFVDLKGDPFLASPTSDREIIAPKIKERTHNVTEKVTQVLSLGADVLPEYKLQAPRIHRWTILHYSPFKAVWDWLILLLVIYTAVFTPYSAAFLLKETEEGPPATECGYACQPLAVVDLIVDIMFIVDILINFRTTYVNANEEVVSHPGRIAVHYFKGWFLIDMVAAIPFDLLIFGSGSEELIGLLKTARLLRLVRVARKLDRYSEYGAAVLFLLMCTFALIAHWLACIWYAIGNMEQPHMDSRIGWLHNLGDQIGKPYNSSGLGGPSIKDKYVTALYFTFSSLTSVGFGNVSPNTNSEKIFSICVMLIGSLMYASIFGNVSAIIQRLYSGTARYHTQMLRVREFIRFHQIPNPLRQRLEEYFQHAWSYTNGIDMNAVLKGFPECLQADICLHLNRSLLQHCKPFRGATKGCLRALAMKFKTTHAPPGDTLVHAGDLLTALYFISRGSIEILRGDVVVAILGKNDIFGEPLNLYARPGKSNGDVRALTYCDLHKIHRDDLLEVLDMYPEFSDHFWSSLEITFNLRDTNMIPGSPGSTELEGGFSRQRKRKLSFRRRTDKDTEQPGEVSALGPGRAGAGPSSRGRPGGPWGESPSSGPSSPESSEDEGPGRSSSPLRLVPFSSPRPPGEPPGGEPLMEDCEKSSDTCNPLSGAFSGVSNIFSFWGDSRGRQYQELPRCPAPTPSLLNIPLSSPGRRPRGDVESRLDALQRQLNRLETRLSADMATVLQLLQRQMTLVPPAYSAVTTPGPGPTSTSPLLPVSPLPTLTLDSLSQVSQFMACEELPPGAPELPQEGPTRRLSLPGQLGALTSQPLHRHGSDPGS

## O=C(O)CC1(c2ccc(F)cc2)C2CC3CC(C2)CC1C3 (configuration not stated)
[1]
  inhibition (INH): Active
[2]
  remaining at 10 min: 48%
[3]
  remaining at 10 min: 78%
[4]
  inhibition (INH): Active
[5]
  inhibition (INH): Active
[6]
  inhibition: inactive
[7]
  IC50: 120 nM
[8]
  AUC(0-t) at 8 h: 2 µM·h
[9]
  Activity: inactive
[10]
  Cmax: 480 nM
[11]
  EC50: > 50 µM
[12]
  Activity: inactive
[13]
  inhibition: < 50%
[14]
  inhibition (INH): Active
[15]
  inhibition (INH): Active
[16]
  inhibition (INH): Active
[17]
  Activity: inactive
